A selection: hits, their analogues and other compounds. The true share with any hit is near 3.2%.
UBC13 inh = UBC13 polyubiquitin chain formation inhibitors, primary screen, biochemical, TR-FRET, uHTS; inhibition, % at 20 µM; AID 485273, 2010; Ubiquitin-conjugating enzyme E2 N (Homo sapiens), P61088; actives 0.47% (n = 330,000); in the data active = inhibition above about 45%, passing the limit was not always enough
MEKK2 WT-MEK5 = modulators of MEK5 binding to wildtype MEKK2, primary screen, biochemical, multiplex bead flow cytometry, Alexa488-MEK5; Mitogen-activated protein kinase kinase kinase 2 (Homo sapiens), Q9Y2U5; Alexa488-MEK5 binding to MEKK2 WT; actives lie on both sides; binding response (% of control), % at 10 µM; actives 1.1% (n = 290,000); AID 1531, 2009; in the data active = binding response below about 67% or above about 130%
Apaf1 inhib = inhibitors of human Apaf-1 apoptosome, primary screen, biochemical, DEVD-Rh110 fluorescence, uHTS. Apoptotic protease-activating factor 1 (Homo sapiens), O14727. reconstituted apoptosome caspase-3 activity. inhibition, % at 20 µM. actives 0.71% (n = 330,000). AID 489030, 2010; active = inhibition of at least 40% at 20 µM
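System – cell-free apoptosome with Apaf-1, procaspase-3 and caspase-9 · Buffer or medium – pH 7.5 Hepes buffer with CHAPS, BSA, DTT · Also added – cytochrome c with DEVD-Rh110 · Times – 30 min compound preincubation, 50 min activation, room temperature · Technique – Rh110 fluorescence intensity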
MEKK2 mut-MEK5 = MEK5 binding signal on mutant MEKK2 PB1, primary screen, biochemical, multiplex bead flow cytometry, Alexa488-MEK5 | Alexa488-MEK5 binding to MEKK2 mutant | actives 0.35% (n = 290,000) | percent response, % at 10 µM; in the data active = percent response above about 24%, passing the limit was not always enough
Pemphigus Ab inh = inhibitors of pemphigus antibody binding to DSG3, primary screen, biochemical, bead-based, flow cytometry, scFv-GFP; Desmoglein-3 (Homo sapiens), P32926; DSG3-coupled beads, scFv-anti-DSG3-GFP binding; active compounds read low; binding (percent of control), % at 10 µM; actives 0.48% (n = 310,000);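 active = binding more than 3 SD below its plate's average and above zero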;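 also: hits lower antibody fragment binding to DSG3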
Target sequence (P32926 whole entry, looked up, the tested form may be a part): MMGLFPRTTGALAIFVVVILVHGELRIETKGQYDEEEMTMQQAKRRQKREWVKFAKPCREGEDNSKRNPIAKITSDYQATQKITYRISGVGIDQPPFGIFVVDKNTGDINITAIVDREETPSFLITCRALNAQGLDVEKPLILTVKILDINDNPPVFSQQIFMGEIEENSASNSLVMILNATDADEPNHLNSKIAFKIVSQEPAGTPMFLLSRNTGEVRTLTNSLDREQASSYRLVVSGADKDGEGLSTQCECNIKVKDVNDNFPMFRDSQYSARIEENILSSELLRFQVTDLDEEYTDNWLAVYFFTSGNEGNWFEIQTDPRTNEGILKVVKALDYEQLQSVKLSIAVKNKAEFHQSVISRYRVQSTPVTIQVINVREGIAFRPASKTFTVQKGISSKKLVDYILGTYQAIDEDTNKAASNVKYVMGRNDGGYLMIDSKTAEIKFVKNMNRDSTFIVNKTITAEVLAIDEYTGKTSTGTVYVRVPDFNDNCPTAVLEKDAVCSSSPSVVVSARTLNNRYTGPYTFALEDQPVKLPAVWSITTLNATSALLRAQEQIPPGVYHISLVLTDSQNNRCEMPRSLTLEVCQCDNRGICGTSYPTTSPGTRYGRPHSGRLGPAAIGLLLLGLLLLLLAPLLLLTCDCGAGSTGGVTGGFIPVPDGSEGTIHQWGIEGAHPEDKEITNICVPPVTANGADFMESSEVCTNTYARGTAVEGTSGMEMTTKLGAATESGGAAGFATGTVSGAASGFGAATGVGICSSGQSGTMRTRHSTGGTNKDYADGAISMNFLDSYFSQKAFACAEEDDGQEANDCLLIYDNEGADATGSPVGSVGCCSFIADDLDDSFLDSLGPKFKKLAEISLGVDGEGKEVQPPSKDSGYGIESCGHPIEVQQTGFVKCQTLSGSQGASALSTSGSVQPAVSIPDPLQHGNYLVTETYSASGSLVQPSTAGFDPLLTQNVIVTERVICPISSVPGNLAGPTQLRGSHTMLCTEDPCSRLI
MEKK3 PB1 HTS = modulators of MEKK3-MEK5 PB1 binding, primary screen, biochemical, wildtype MEKK3, multiplex bead flow cytometry, Alexa488-MEK5; binding response (% of control), % at 10 µM; actives 1.4% (n = 290,000); bead-based flow cytometry, Alexa488-MEK5 binding to MEKK3; actives lie on both sides; 0 = blocked by unlabeled MEK5, 100 = vehicle;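 active = binding response more than 3 SD above or below the average of its plate-row segment, actives on both sides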;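 also: Alexa488 bead fluorescence after subtracting the streptavidin-only scavenger bead signal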
Apaf-1 inh conf2 = Apaf-1 inhibitors, single-dose retest, confirmation, biochemical, fluorescence, DEVD-Rh110, 20 µM; AID 504614, 2011; reconstituted apoptosome, caspase-3 DEVD-Rh110 fluorescence; shares compounds with Apaf1 inhib; actives 25% (n = 1,800); inhibition, % at 20 µM;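 active = mean inhibition of at least 40% at 20 µM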
Rh110 quench = Rh110 fluorescence interference by putative Apaf-1 inhibitors, confirmation, artefact control for Apaf-1 inhibitor project, biochemical, 20 µM; 1,800 tested, under 10 active; quenched caspase reaction; AID 504615, 2011; activation (fluorescence interference), % at 20 µM; shares compounds with Apaf1 inhib;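 active = signal rise of 40% or more at 20 µM, treated as a fluorescence artifact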
Apaf1 inh interf = fluorescence interference of Apaf-1 inhibitor hits, dose response, artefact control for Apaf-1 inhibitor project; shares compounds with Apaf1 inhib; fluorescence interference counterscreen, Apaf-1 assay format; IC50, µM; 460 tested, under 10 active; call rule not given here
A number is an active result; n = inactive; x = no result shown.

SMILES | UBC13 inh | MEKK2 WT-MEK5 | Apaf1 inhib | MEKK2 mut-MEK5 | Pemphigus Ab inh | MEKK3 PB1 HTS | Apaf-1 inh conf2 | Rh110 quench | others
Cc1cc(C)c(S(=O)(=O)Nc2ccc3c4c(cccc24)CC3)c(C)c1 | n | n | 43.0 | n | n | n | n | n
CC12COC3(P(=O)(c4ccccc4)c4ccccc4)CC1CCC23CP(=O)(c1ccccc1)c1ccccc1 (stereo unspecified) | n | n | 41 | n | n | n | n | n
CC1CCCN(CCCCOc2cccc(Br)c2)C1 (stereo unspecified) | n | n | n | n | n | n | x | x
O=S1(=O)CC(c2ccccc2)=NN=C(c2ccccc2)C1 | x | x | x | x | n | x | x | x
Cc1cccc(C(=O)NC2CCN(CC(=O)NCc3ccccc3F)CC2)c1 | n | n | n | n | n | n | x | x
Cc1cc(C)cc(NC(=O)Cc2ccc(S(=O)(=O)N3CCCC3)s2)c1 | n | x | n | x | n | x | x | x
CN(C)c1cc(Cl)c2nonc2c1N | n | n | 94 | n | n | n | 52 | n | Apaf1 inh interf=n
COc1ccc(CNC(=O)C2CCN(S(=O)(=O)c3ccc4c(c3)CC(C)N4C(=O)C3CC3)CC2)cc1 (stereo unspecified) | n | n | n | n | x | n | x | x
CCOC(=O)c1cccc(C2=CC(=O)CC(C)(C)C2)c1 | n | x | n | x | n | x | x | x
C#CCOCCOCCOCCNc1nc(N2CCOCC2)nc(N2CCN(C(=O)CCCCCCCCCCNC(=O)Cn3cc(CCCCCN)nn3)CC2)n1 | n | x | n | x | n | x | x | x
Brc1ccc(-c2cn3nc4c(nc3n2)CCCC4)cc1 | n | n | 41.2 | n | n | n | n | n
CCOC(=O)Cc1csc(NC(=O)C(NC(=O)C2CCC(C)CC2)C(C)C)n1 (stereo unspecified) | n | n | n | n | n | n | x | x
COc1ccc(C(=O)NC(=S)NNC(=O)c2cnccn2)cc1 | n | n | n | n | n | n | x | x
c1cc(SC2CCCCC2)cc(-c2nc3cnccn3c2NC2CCCCC2)c1 | n | x | 41.3 | x | n | x | n | n
O=C(CSc1nnc(-c2ccc(F)cc2)n1CC1CCCO1)NCc1ccco1 (stereo unspecified) | n | n | 54 | n | n | n | n | n
OCCNC(=S)Nc1ccc2nsnc2c1 | n | n | 97 | n | n | n | n | n
CN1CCc2cc3c(c4c2[C@H]1[C@H](O)c1ccccc1-4)OCO3 | n | n | 48 | n | n | n | n | n
c1ccc(-c2cn3nc4c(nc3n2)CCCC4)cc1 | n | n | 57.3 | n | n | n | n | n
Cc1ccc2oc(=O)c(-c3ccc(O)cc3)c(C)c2c1 | n | x | n | x | n | x | x | x
COc1cccc(N2CCN(CC(=O)Nc3ccccc3C(=O)NCCc3ccccc3)CC2)c1 | n | x | 49.5 | x | n | x | n | n
CC1=NN(c2ccc(N)cc2)C(=O)C1 | n | n | 53 | n | n | n | n | n
CCOC(=O)C1=C(CN2CCN(C(=O)c3ccco3)CC2)NC(=O)NC1c1ccc(OC)cc1 (stereo unspecified) | n | n | n | n | n | n | x | x
COc1ccc(-c2cn3c(C)c(C(=O)N4CCN(c5ccccc5F)CC4)sc3n2)cc1 | n | n | n | n | n | n | x | x
Cc1[nH]n(-c2ccccc2)c(=O)c1/C=N/NC(=O)c1ccc(O)cc1O | n | n | 73 | n | n | n | 84 | n | Apaf1 inh interf=n
COc1ccc(CCN(C)C(=O)c2cccc(S(=O)(=O)NCc3ccccc3)c2)cc1OC | n | n | 56.7 | n | x | n | n | n
SMILES | UBC13 inh | MEKK2 WT-MEK5 | Apaf1 inhib | MEKK2 mut-MEK5 | Pemphigus Ab inh | MEKK3 PB1 HTS | Apaf-1 inh conf2 | Rh110 quench | others
COCCN(C(=O)COC(=O)/C=C/c1ccc(C(F)(F)F)cc1)c1c(N)n(Cc2ccccc2)c(=O)[nH]c1=O | n | x | 44 | x | n | x | n | n
CCOc1ccc(OCCSc2ccc(S(=O)(=O)N3CCN(C)CC3)cn2)cc1 | n | x | 55 | x | n | x | n | n
O=C1OC(Cc2ccccc2)(c2ccccc2)c2ccccc21 (stereo unspecified) | x | x | x | x | n | x | x | x
CN(C)c1ccc(N/C=C/C(=O)C(C)(C)C)cc1 | n | n | 53.4 | n | n | n | n | n
COc1cccc(NC(=S)N2CCC(NC(=O)c3ccco3)CC2)c1 | n | n | n | n | n | n | x | x
CC1=NN(c2ccccc2)C(=O)C1 | n | n | 41 | n | n | n | n | n
CCC1(CC)Cc2ccccc2-c2nc(NN)[nH]c(=O)c21 | n | n | n | n | n | n | x | x
Cc1oc2c(c1C(=O)N1CCC(C)CC1)C(=O)c1ccccc1C2=O | n | n | 41.5 | n | x | n | n | n
Cc1ccc(NC(=O)c2ncn(CCCNCC3CCCO3)n2)cc1C (stereo unspecified) | x | x | x | x | n | x | x | x
CCCCN(CCCC)C(=S)N/N=C/c1c(C)[nH]n(-c2ccccc2)c1=O | n | n | 57 | n | n | n | n | n
CCCCCCSc1ccc(-c2nc3ccc(C)cn3c2NCc2ccccc2)cc1OC | n | x | 41 | x | x | x | n | n
Nc1ncnc2c1ncn2[C@@H]1O[C@H](CNC(=O)[C@@H]2CCC(=O)N2)[C@@H](O)[C@H]1O | x | x | n | x | n | x | x | x
CC1CCc2ccccc2N1CC(=O)Nc1cccc(S(=O)(=O)N2CCCC2)c1 (stereo unspecified) | n | x | n | x | n | x | x | x
Cc1ccc(CNc2nc(N)c([N+](=O)[O-])c(NCc3ccccc3)n2)cc1 | n | n | n | n | n | n | x | x
COc1cc(-c2c(C#N)c(=O)[nH]c3c2c(C)nn3-c2ccccc2)ccc1O | n | n | 42 | n | n | n | 43 | n | Apaf1 inh interf=n
Cc1[nH]n(-c2ccccc2)c(=O)c1/C=N/NC(=O)c1cccc(F)c1 | n | n | 62 | n | n | n | 67 | n | Apaf1 inh interf=n

High-throughput results as filed in PubChem BioAssay.
